Data as given in ChEMBL document CHEMBL3994571, “Caffeoyl Triterpenoid Esters as Potential Anti-ischemic Stroke Agents from Celastrus orbiculatus” (J Nat Prod, 2016).
Activity calls are given as the source filed them. The rule behind the calls is not given here.

Key:
[1] = system: SH-SY5Y; test: Neuroprotective activity against oxygen glucose deprivation-induced cell death in human SH-SY5Y cells assessed as increase in cell viability at 10 uM treated at beginning of 24 hrs reoxygenation period by MTT assay; type: functional, cell-based
How it was run: (§1)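 SH-SY5Y cells seeded at 2 × 10⁴ cells/well. Medium replaced by glucose-free EBSS (pH 7.4), then 1 h hypoxia (85% N₂, 10% H₂, 5% CO₂, 37 °C). Reoxygenated under normal culture for 24 h, compound added at start of reoxygenation. MTT read at 490 nm, given as % of non-OGD control. Mean ± SEM from three independent experiments.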

[2] = system: SH-SY5Y; test: Neuroprotective activity in human SH-SY5Y cells assessed as reduction in oxygen glucose deprivation-induced morphological damage at 5 to 10 uM treated at beginning of 24 hrs reoxygenation period; type: functional, cell-based
How it was run: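 SH-SY5Y cells exposed to 1 h OGD in glucose-free EBSS (pH 7.4) under 85% N₂/10% H₂/5% CO₂ at 37 °C, then 24 h reoxygenation. Compound added after OGD at reoxygenation onset. Dendrite fragmentation and cell number assessed by morphological observation.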

[3] = system: SH-SY5Y; test: Neuroprotective activity against oxygen glucose deprivation-induced cell death in human SH-SY5Y cells assessed as cell viability at 10 uM treated at beginning of 24 hrs reoxygenation period by MTT assay (reference value: 55.05 +/- 2.03%); type: functional; details: read-out: Activity; how it was run: as §1
[4] = system: SH-SY5Y; test: Neuroprotective activity against oxygen glucose deprivation-induced cell death in human SH-SY5Y cells assessed as increase in cell viability treated at beginning of 24 hrs reoxygenation period by MTT assay; type: functional, cell-based; how it was run: as §1
[5] = system: SH-SY5Y; test: Cytotoxicity against human SH-SY5Y cells at 1 to 10 uM after 24 hrs by MTT assay; type: cell-based
How it was run: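 SH-SY5Y cells grown in 1:1 MEM/F12 with 10% FBS and penicillin/streptomycin at 37 °C, 5% CO₂. Seeded at 2 × 10⁴ cells/well. Normal cells without OGD exposed to compound. Viability by MTT: 3 h at 37 °C in dark, formazan dissolved in DMSO, absorbance at 490 nm.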

[6] = system: Rattus norvegicus; test: Neuroprotective activity against middle cerebral artery occlusion-induced Sprague-Dawley rat ischemic stroke model assessed as decrease in brain infarct volume at 10 mg/kg, iv dosed 2 hrs post onset of ischemia measured after 24 hrs of reperfusion by TTC staining based assay relative to control; type: functional; parameters: scale not given: the % may be the effect or the level left
How it was run: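 Male Sprague-Dawley rats, 230–280 g, under chloral hydrate (400 mg/kg i.p.). Left MCA occluded 2 h by 4-0 nylon filament, then reperfused; body temperature kept at 37.0 ± 0.5 °C. Edaravone as positive control. After 24 h reperfusion, 2 mm coronal sections stained with 1% TTC for 15 min, then fixed in 4% paraformaldehyde. White tissue scored as infarct. n = 11–14.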

[7] = system: Rattus norvegicus; test: Neuroprotective activity against middle cerebral artery occlusion-induced Sprague-Dawley rat ischemic stroke model assessed as reduction in neurological score at 10 mg/kg, iv dosed 2 hrs post onset of ischemia measured after 24 hrs of reperfusion […]; type: functional, organism-based
How it was run: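 Male Sprague-Dawley rats, 230–280 g, given 2 h filament MCAO under chloral hydrate anaesthesia, then reperfused. Edaravone as positive control. After 24 h reperfusion, deficits rated by modified Neurological Severity Score on an 18-point scale (motor, visual, tactile); higher means worse. n = 11–14.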

Structure (SMILES) | Activity [1] | Activity [2] | viability at 10 µM [3] [%] | Activity [4] | Activity [5] | Activity [6] [%] | Activity [7]
C[C@H]1C(=O)CC[C@@H]2[C@]1(C)CC[C@H]1[C@@]2(C)CC[C@@]2(C)[C@@H]3C[C@](C)(COC(=O)/C=C/c4ccc(O)cc4)CC[C@]3(C)CC[C@]12C | inactive | – | – | – | – | – | –
C[C@H]1C(=O)CC[C@@H]2[C@]1(C)CC[C@H]1[C@@]2(C)CC[C@@]2(C)[C@@H]3C[C@](C)(COC(=O)/C=C/c4ccc(O)c(O)c4)CC[C@]3(C)CC[C@]12C | Active | Active | 115 | Dose-dependent effect | Non-Toxic | 14.2 | Active
